Each structure is given as a SMILES string. Activity calls are given as the source filed them. The rule behind the calls is not given here.

From ChEMBL document CHEMBL2311522, “Design, synthesis and biological evaluation of novel aliphatic amido/sulfonamido-quaternary ammonium salts as antitumor agents” (2013) come the findings set out here.

One test relates to NCI-H23. Kind of test: Growth inhibition of human NCI-H23 cells by SRB assay. Format: functional. (The SRB assay estimates cell density from bound dye.)
The test system of a further test is HCT-15. Kind of test: Growth inhibition of human HCT15 cells by SRB assay. The format is functional.
The test system of a further test is MDA-MB-231. Description: Growth inhibition of human MDA-MB-231 cells by SRB assay. Format: functional.
For the next test, the system named is ACHN. Kind of test: Growth inhibition of human ACHN cells by SRB assay. The format is functional.
Another test has as its system PC-3. Description: Growth inhibition of human PC3 cells by SRB assay. Format: functional.
A further test concerns NUGC-3. Kind of test: Growth inhibition of human NUGC3 cells by SRB assay. Format: functional.
Test [1] deals with Rho-related GTP-binding protein RhoB (Homo sapiens) (UniProt P62745). Kind of test: Transactivation of RhoB (unknown origin) transfected in human HeLa cells at 5 uM by dual luciferase reporter gene assay. The format is cell-based. The gist of the method: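 HeLa cells at 75–90% confluency were transiently cotransfected with a pGL2-RhoB-firefly luciferase promoter construct, then exposed to compounds. RhoB promoter activation was read as luciferase activity with a dual-luciferase reporter system. NSC126188 and perifosine, each at the same concentration as the compounds, served as positive controls.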
Chain of Rho-related GTP-binding protein RhoB (Homo sapiens) (P62745 whole entry): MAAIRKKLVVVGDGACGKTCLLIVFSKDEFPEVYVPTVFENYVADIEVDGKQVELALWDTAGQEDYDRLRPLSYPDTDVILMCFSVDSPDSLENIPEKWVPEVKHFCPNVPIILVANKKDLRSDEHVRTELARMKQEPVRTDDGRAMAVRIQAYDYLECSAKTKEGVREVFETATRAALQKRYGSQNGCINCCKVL

By GI50 is commonly meant the concentration that inhibits growth by half. For `CCCCCCCCCCCCCCCCCC(=O)N1CCC[N+](C)(C)CC1`, the GI50 in the test with NCI-H23 came out at 1.16 µM; in the test on HCT-15, 0.4 µM; in the test on MDA-MB-231 it was 0.67 µM; in the test on ACHN, 0.57 µM; with PC-3, 0.24 µM; with NUGC-3, 0.26 µM.
Regarding `CCCCCCCCCCCCCCS(=O)(=O)Nc1ccc([N+](C)(C)C)cc1`, the 50% growth inhibitory concentration (GI50) in the test on NCI-H23 turned out to be 0.73 µM; with HCT-15, 3.38 µM; with MDA-MB-231, 4.54 µM; with PC-3, 0.9 µM; in the test with NUGC-3 it was 1.74 µM. Besides, in the test on ACHN, the GI50 entry was “inactive”.
`CCCCCCCCCCCCCCCCCC(=O)Nc1ccc([N+](C)(C)C)cc1`: the GI50 with NCI-H23 is 3.29 µM; with HCT-15 it was 1.22 µM; in the test on MDA-MB-231 it was 4.34 µM; in the test with ACHN, 1.87 µM; in the test with PC-3 it was 1.2 µM; in the test with NUGC-3, 0.41 µM.
In the case of `CCCCCCCCCCCCS(=O)(=O)Nc1ccc([N+](C)(C)C)cc1`, the 50% growth inhibitory concentration (GI50) with NCI-H23 amounted to 3.94 µM; in the test with ACHN it was 4.5 µM; in the test on PC-3 it was 1.02 µM; in the test on NUGC-3, 1.21 µM. For the same compound, the GI50 entry in the test on HCT-15 and in the test on MDA-MB-231 was “inactive” throughout.
Turning to `CCCCCCCCCCCCCC(=O)Nc1ccc([N+](C)(C)C)cc1`, the GI50 was 4.14 µM with NCI-H23; 1.36 µM in the test on HCT-15; 3.56 µM in the test with MDA-MB-231; 4.54 µM in the test with ACHN; 0.54 µM in the test with PC-3; 0.74 µM in the test on NUGC-3.
Turning to `CCCCCCCCCCCCCCCCCCOP(=O)([O-])OC1CC[N+](C)(C)CC1` [PERIFOSINE], the concentration for 50% growth inhibition (GI50) was 0.44 µM with PC-3 and 0.54 µM in the test with NUGC-3.
Consider `CCCCCCCCCCCCCCS(=O)(=O)N1CCC[N+](C)(C)CC1`, for which the GI50 came out at 0.8 µM in the test with NCI-H23; 0.38 µM with HCT-15; 0.83 µM in the test with MDA-MB-231; 1.33 µM in the test on ACHN; 0.62 µM with PC-3; 0.25 µM with NUGC-3. Moreover, the result in test [1] was Active.
For the compound `CCCCCCCCCCCCCCCCCCCC(=O)Nc1ccc([N+](C)(C)C)cc1`, the GI50 in the test with NCI-H23 was 1.93 µM; with HCT-15, 3.02 µM; in the test on MDA-MB-231, 3.68 µM; in the test on ACHN, 1.76 µM; in the test with PC-3 it was 1.63 µM; in the test with NUGC-3, 1.28 µM.
Consider `CCCCCCCCCCCCCCCCS(=O)(=O)N1CCC[N+](C)(C)CC1`, for which the GI50 in the test on NCI-H23 is 3.4 µM; with HCT-15, 0.77 µM; in the test on MDA-MB-231, 0.59 µM; in the test with ACHN it was 2.01 µM; in the test on PC-3, 0.4 µM; in the test on NUGC-3 it was 0.38 µM. Moreover, the result in test [1] was Active.
For the compound `CCCCCCCCCCCCCCCC(=O)N1CCC[N+](C)(C)CC1`, the GI50 in the test with NCI-H23 stood at 2.38 µM; in the test on HCT-15 it was 0.93 µM; in the test on MDA-MB-231, 0.94 µM; with ACHN it was 0.4 µM; in the test on PC-3 it was 0.4 µM; with NUGC-3 it was 0.21 µM. Further, the outcome in test [1] was Active.
As to `CCCCCCCCCCCCCCCCCCCC(=O)N1CCC[N+](C)(C)CC1`, the GI50 came out at 3.84 µM with NCI-H23; 0.99 µM in the test with HCT-15; 2.22 µM in the test with MDA-MB-231; 2.78 µM in the test on ACHN; 0.36 µM in the test on NUGC-3. Further, the result in test [1] was Active. Besides, the GI50 result in the test on PC-3 is “inactive”.
Consider `CCCCCCCCCCCCS(=O)(=O)N1CCC[N+](C)(C)CC1`, for which the GI50 in the test with NCI-H23 amounted to 0.96 µM; in the test on HCT-15, 0.96 µM; with MDA-MB-231, 0.84 µM; in the test with ACHN it was 1.16 µM; in the test on PC-3, 0.38 µM; in the test on NUGC-3, 0.24 µM. The outcome in test [1] was Active.
Take `CCCCCCCCCCCCCCCC(=O)N1CC[N+](C)(C)CC1`: in test [1], the result was Active. In addition, the GI50 was 0.58 µM with HCT-15, 0.48 µM in the test with PC-3 and 0.29 µM in the test on NUGC-3.
Consider `C=CC[N+]1(C)CCCN(C(=O)CCCCCCCCCCCCC)CC1` (stereo not given), for which the concentration for 50% growth inhibition (GI50) in the test with NCI-H23 is 0.28 µM; in the test with MDA-MB-231 it was 0.45 µM; in the test with ACHN, 0.44 µM; in the test on PC-3, 0.18 µM; with NUGC-3, 0.26 µM. Moreover, the outcome in test [1] was Active. Also, the GI50 entry in the test with HCT-15 is “inactive”.
On to `CCCCCCCCCCCCCC(=O)N1CCC[N+](C)(Cc2cccc([N+](=O)[O-])c2)CC1` (stereo not given), for which the GI50 with NCI-H23 was 0.89 µM; with MDA-MB-231, 0.71 µM; in the test on ACHN it was 0.82 µM; with PC-3, 0.18 µM; in the test with NUGC-3 it was 0.46 µM. Moreover, in test [1], the outcome was Active. In the test with HCT-15, the GI50 entry was “inactive”.
Take `CCCCCCCCCCCCCC(=O)N1CCC[N+](C)(Cc2ccc(F)cc2)CC1` (stereo not given): the 50% growth inhibitory concentration (GI50) worked out at 1.48 µM in the test with NCI-H23; 1.48 µM in the test on MDA-MB-231; 1.1 µM in the test on ACHN; 0.45 µM in the test on PC-3; 0.94 µM in the test with NUGC-3. The GI50 entry in the test with HCT-15 was “inactive”.
`CCCCCCCCCCCCCCCC(=O)Nc1ccc([N+](C)(C)C)cc1`: the 50% growth inhibitory concentration (GI50) in the test with NCI-H23 is 1.8 µM; in the test on HCT-15, 2.37 µM; in the test on MDA-MB-231, 2.83 µM; with ACHN, 3.15 µM; in the test with PC-3, 0.79 µM; in the test with NUGC-3, 0.7 µM.
As to `CCCCCCCCCCCCCCCC(=O)N1CCC[N+](C)(Cc2cccc(OC(F)(F)F)c2)CC1` (stereo not given), the 50% growth inhibitory concentration (GI50) with NCI-H23 is 1.45 µM; in the test with MDA-MB-231 it was 1.34 µM; in the test on ACHN, 1.93 µM; with PC-3, 0.63 µM; in the test on NUGC-3, 0.87 µM. Also, the GI50 entry in the test with HCT-15 is “inactive”.
Regarding `CCCCCCCCCCCCCC(=O)N1CCC[N+](C)(Cc2ccccc2)CC1` (stereo not given), the concentration for 50% growth inhibition (GI50) in the test on NCI-H23 is 1.07 µM; in the test on MDA-MB-231, 1.16 µM; in the test with ACHN, 1 µM; in the test on PC-3 it was 0.45 µM; in the test with NUGC-3, 0.31 µM. The outcome in test [1] was Active. Besides, the GI50 entry in the test with HCT-15 was “inactive”.
Take `CCCCCCCCCCCCCC(=O)N1CCC[N+](C)(C)CC1`: the concentration for 50% growth inhibition (GI50) is 1.36 µM in the test on NCI-H23; 1.7 µM in the test on HCT-15; 0.98 µM in the test with MDA-MB-231; 0.49 µM with ACHN; 0.36 µM with PC-3; 0.08 µM in the test on NUGC-3. For the same compound, in test [1], the result was Active.
Take `CCCCCCCCCCCCCC(=O)N1CCC[N+](C)(CC)CC1` (stereo not given): the GI50 in the test on NCI-H23 amounted to 1.18 µM; in the test with HCT-15, 1.86 µM; in the test with MDA-MB-231, 0.68 µM; with ACHN, 1.61 µM; in the test on PC-3, 0.27 µM; in the test with NUGC-3, 0.22 µM. Further, the outcome in test [1] was Active.
